Series [1] relates to A549. Kind of series: Cellular uptake in A549 cells using false-white single-photon confocal microscopy at 3.1 uM. To be noted: human, a549, 3.1 µM. The class given is ADME, cell-based. The gist of the method: (§1)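 Cells on glass coverslips grown at 37 °C, 5% CO2 to 60–80% confluence, then treated with pz (50, 25, 12.5, 6.2, 3.1 µM; DMSO stock) in the dark for 24 h. Washed twice with PBS and imaged live in PBS at room temperature. Single-photon excitation at 488 nm, long-pass 505-nm emission filter. Gain set to remove autofluorescence in DMSO-treated controls.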

In series [2] the test system is A549. Put plainly: Decrease in viability of A549 cells at 50 uM for 72 hrs. The format is cell-based. To be noted: human, a549, 72 h. The gist of the method: (§2)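 Cells were grown to 70% confluence and treated in the dark with pz (12.5, 25, 50, 100 µM) or DMSO vehicle for 72 h. MTT (200 µg) was added for 5 h at 37 °C, solubilised in DMSO, and absorbance read at 540 nm. Viability is relative to DMSO control. Four plates per experiment, at least three experiments, normalised and averaged (≥12 values per condition).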

Series [3] has as its system A549. Kind of series: Cellular uptake in A549 cells using false-white single-photon confocal microscopy. The class given is ADME, cell-based. To be noted: human. In short, it runs like this: as §1
Series [4] has as its system WI-38 VA13. Put plainly: Cytotoxicity against human fibroblast-like cell line of embryonic origin WI-38 VA13 at 12.5 to 100 uM by MTT assay. The format is functional, cell-based. In short, it runs like this: as §2
A general note: Tetrazolium dyes change colour on reduction, which living cells bring about.

Series [5] deals with A549. Kind of series: Cytotoxicity against A549 tumor cells at 12.5 to 100 uM by MTT assay. The class given is functional, cell-based. To be noted: Homo sapiens. The gist of the method: as §2
For series [6], the system named is A549. Kind of series: Colocalization experiment with mitotracker green in A549 cells at 100 uM for 24 hrs by false-white two-photon confocal microscopy. The following applies: human, a549, 24 h.
Series [7] relates to A549. Kind of series: Colocalization experiment with LysoTracker green in A549 cells at 100 uM for 24 hrs by false-white two-photon confocal microscopy. To be noted: human, a549, 24 h.
Series [8] deals with WI-38 VA13. Kind of series: Decrease in viability of WI-38 VA13 cells at 50 uM for 72 hrs. The class given is cell-based. The following applies: human, wi-38 va13, 72 h. The gist of the method: as §2
Series [9] deals with WI-38 VA13. Kind of series: Decrease in viability of WI-38 VA13 cells at 100 uM for 72 hrs. To be noted: human, wi-38 va13, 72 h. The format is cell-based. The gist of the method: as §2
In series [10] the test system is A549. Put plainly: Decrease in viability of A549 cells at 100 uM for 72 hrs. The class given is cell-based. To be noted: human, a549, 72 h. In short, it runs like this:
as §2

For series [11], the system named is A549. Put plainly: Decrease in viability of A549 cells at 25 uM for 72 hrs. The format is cell-based. The following applies: human, a549, 72 h. The gist of the method:
as §2

In series [12] the test system is WI-38 VA13. Kind of series: Percentage growth of WI-38 VA13 cells at 25 uM for 72 hrs. The class given is cell-based. To be noted: human, wi-38 va13, 72 h. The gist of the method:
as §2

Series [13] concerns WI-38 VA13. Kind of series: Percentage increase in growth of WI-38 VA13 cells at 12.5 uM for 72 hrs. The following applies: human, wi-38 va13, 72 h. The format is cell-based. The gist of the method:
as §2

For series [14], the system named is A549. Kind of series: Percentage increase in growth of A549 tumor cells at 12.5 uM for 72 hrs. The format is cell-based. To be noted: human, a549, 72 h. In short, it runs like this:
as §2

Consider `CC(C)Oc1ccc(OC(C)C)c2c1-c1nc3nc(nc4[nH]c(nc5[nH]c(nc-2n1)c(SCCOCCOCCO)c5SCCOCCOCCO)c1c(OC(C)C)ccc(OC(C)C)c41)C(SCCOCCOCCO)=C3SCCOCCOCCO`, for which the Activity entry in [1] is “Active”; in [2], 40%; in series [3] it was “Active”; in [4], “Toxic”; in series [5] it was “Toxic”; in series [6], “Active”. Moreover, in series [7], the Activity result is “Not Active”.
Take `CC(C)Oc1ccc(OC(C)C)c2c1-c1nc3nc([nH]c4nc(nc5[nH]c(nc-2n1)c(SCCOCC[n+]1ccccc1)c5SCCOCC[n+]1ccccc1)-c1c(OC(C)C)ccc(OC(C)C)c1-4)C(SCCOCC[n+]1ccccc1)=C3SCCOCC[n+]1ccccc1`: the Activity is 10% in [2]; 20% in [8]; 70% in series [9]; “Toxic” in series [4]; “Toxic” in [5]; 70% in series [10].
In the case of `CC(C)Oc1ccc(OC(C)C)c2c1-c1nc3nc([nH]c4nc(nc5[nH]c(nc-2n1)c(SCCCC(=O)O)c5SCCCC(=O)O)-c1c(OC(C)C)ccc(OC(C)C)c1-4)C(SCCCC(=O)O)=C3SCCCC(=O)O`, the Activity in series [2] worked out at 80%; in [8] it was 10%; in series [11], 40%; in series [12] it was 10%; in [13], 10%; in series [14], 10%. Further, the Activity in [10] came to 80%.

These data come from ChEMBL document CHEMBL1140424, “Charge dependence of cellular uptake and selective antitumor activity of porphyrazines” (J Med Chem, 2005).
